Test results reported in ChEMBL document CHEMBL1155517, “Rational design of a topical androgen receptor antagonist for the suppression of sebum production with properties suitable for follicular delivery” (J Med Chem, 2010).
Active and inactive are the calls of the source. No cut-off for these calls is given here.

Experiments:
[1] = Artificial human sebum-water partition coefficient, log K of the compound; assay type: physicochemical
Outline: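 About 5 mg artificial human sebum, spiked with drug at 1 mg/250 μL sebum, was equilibrated with 1 mL saturated aqueous solution at 37 C for 15 h. Drug concentration in the aqueous phase was then analysed, and the sebum–water partition coefficient was derived from it.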

[2] = Octanol-buffer partition coefficient, log D at pH 7.4; assay type: physicochemical; conditions: read-out: LogD7.4
Androgen receptor [3] = target: T1, Androgen receptor (Homo sapiens, UniProt P10275); assay: Displacement of [3H]DHT from human AR expressed in baculovirus Sf9 cells system by scintillation counting
T1 sequence (P10275 whole entry): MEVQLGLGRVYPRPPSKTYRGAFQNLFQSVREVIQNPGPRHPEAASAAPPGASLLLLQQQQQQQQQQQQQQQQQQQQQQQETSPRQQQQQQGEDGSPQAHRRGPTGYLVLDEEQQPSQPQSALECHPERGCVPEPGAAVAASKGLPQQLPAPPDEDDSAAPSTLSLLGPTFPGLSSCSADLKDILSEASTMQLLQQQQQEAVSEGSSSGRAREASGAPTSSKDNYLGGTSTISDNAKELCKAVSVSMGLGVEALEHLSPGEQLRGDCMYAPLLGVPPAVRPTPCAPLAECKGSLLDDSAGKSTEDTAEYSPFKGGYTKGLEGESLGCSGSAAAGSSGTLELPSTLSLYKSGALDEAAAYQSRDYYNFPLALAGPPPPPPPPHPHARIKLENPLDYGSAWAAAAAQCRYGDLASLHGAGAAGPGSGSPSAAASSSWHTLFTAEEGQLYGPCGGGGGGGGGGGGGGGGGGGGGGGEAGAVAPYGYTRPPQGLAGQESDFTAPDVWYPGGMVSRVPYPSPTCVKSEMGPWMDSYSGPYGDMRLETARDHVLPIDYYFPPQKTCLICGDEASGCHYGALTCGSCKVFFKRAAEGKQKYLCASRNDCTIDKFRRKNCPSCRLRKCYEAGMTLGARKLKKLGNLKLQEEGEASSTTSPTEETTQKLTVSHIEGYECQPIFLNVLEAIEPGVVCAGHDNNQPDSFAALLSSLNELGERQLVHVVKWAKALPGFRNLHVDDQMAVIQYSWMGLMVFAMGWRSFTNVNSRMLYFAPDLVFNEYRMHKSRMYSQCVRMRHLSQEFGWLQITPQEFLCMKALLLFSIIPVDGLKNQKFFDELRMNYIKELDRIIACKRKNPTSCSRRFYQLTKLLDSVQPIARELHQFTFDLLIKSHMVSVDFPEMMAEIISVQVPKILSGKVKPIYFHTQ

Androgen receptor [4] = target: T1, Androgen receptor; assay: Antagonist activity at androgen receptor in human MDA-MB-453 cells coexpressing MMTV-ARE reporter gene assessed as inhibition of DHT-induced response; assay type: functional, cell-based
Progesterone receptor = target: T2, Progesterone receptor (Homo sapiens, UniProt P06401); assay: Binding affinity to progesterone receptor by PRB assay
T2 sequence (P06401 whole entry): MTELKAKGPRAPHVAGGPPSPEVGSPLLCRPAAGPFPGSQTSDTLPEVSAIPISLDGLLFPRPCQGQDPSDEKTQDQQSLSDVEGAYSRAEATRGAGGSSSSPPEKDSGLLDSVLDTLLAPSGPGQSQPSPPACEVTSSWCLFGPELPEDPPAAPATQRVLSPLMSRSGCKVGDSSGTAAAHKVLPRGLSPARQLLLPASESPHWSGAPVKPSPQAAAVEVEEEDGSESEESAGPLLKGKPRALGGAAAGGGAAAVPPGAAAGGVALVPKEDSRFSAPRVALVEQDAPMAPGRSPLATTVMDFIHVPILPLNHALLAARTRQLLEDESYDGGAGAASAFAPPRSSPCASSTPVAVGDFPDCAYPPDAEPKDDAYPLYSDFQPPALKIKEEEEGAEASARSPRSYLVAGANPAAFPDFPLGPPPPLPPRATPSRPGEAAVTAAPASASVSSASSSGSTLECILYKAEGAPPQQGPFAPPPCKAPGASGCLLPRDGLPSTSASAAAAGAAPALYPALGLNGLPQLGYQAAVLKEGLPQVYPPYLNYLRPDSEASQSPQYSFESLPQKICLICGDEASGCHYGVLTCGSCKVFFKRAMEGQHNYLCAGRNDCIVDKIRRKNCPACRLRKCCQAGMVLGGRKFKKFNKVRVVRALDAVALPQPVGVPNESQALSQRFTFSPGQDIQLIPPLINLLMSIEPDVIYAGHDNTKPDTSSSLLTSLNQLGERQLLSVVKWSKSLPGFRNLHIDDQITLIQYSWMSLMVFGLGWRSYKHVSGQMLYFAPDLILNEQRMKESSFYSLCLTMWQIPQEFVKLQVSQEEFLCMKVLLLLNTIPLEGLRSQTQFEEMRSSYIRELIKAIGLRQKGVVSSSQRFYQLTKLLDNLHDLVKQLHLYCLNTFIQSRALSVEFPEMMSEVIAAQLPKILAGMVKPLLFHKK

Syrian golden hamster [5] = assay: Inhibition of cholesterol ester in Syrian golden hamster ear model for sebum at 1.5% administered topically BID 5 days a week for 2 weeks measured 18 to 24 hrs after the final dose; assay type: functional, Mesocricetus auratus
Syrian golden hamster [6] = assay: Inhibition of wax ester in Syrian golden hamster ear model for sebum at 1.5% administered topically BID 5 days a week for 2 weeks measured 18 to 24 hrs after the final dose; assay type: functional, Mesocricetus auratus
Syrian golden hamster [7] = assay: Inhibition of cholesterol ester in Syrian golden hamster ear model for sebum at 1% administered topically BID 5 days a week for 2 weeks measured 18 to 24 hrs after the final dose; assay type: functional, Mesocricetus auratus
Syrian golden hamster [8] = assay: Inhibition of wax ester in Syrian golden hamster ear model for sebum at 1% administered topically BID 5 days a week for 2 weeks measured 18 to 24 hrs after the final dose; assay type: functional, Mesocricetus auratus
Estrogen receptor = target: T3, Estrogen receptor (Homo sapiens, UniProt P03372); assay: Binding affinity to estrogen receptor
T3 sequence (P03372 whole entry): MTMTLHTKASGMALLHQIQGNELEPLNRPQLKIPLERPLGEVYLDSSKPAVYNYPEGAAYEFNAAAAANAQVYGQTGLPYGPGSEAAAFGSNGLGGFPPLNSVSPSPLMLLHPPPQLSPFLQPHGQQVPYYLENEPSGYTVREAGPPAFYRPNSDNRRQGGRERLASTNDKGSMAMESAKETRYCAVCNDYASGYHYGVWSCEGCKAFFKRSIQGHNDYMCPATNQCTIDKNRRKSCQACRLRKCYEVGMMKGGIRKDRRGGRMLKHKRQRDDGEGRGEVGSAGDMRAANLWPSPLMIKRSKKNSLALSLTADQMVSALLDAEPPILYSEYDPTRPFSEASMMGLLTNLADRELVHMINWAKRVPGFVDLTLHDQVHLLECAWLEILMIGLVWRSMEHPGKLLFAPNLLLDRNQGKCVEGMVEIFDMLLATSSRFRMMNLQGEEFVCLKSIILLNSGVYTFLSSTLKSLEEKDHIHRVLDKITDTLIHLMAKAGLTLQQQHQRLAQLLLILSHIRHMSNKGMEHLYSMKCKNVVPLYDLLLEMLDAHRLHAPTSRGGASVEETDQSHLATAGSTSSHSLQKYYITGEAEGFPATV

[9] = Binding affinity to thyroid hormone receptor
Glucocorticoid receptor = target: T4, Glucocorticoid receptor (Homo sapiens, UniProt P04150); assay: Binding affinity to glucocorticoid receptor
T4 sequence (P04150 whole entry): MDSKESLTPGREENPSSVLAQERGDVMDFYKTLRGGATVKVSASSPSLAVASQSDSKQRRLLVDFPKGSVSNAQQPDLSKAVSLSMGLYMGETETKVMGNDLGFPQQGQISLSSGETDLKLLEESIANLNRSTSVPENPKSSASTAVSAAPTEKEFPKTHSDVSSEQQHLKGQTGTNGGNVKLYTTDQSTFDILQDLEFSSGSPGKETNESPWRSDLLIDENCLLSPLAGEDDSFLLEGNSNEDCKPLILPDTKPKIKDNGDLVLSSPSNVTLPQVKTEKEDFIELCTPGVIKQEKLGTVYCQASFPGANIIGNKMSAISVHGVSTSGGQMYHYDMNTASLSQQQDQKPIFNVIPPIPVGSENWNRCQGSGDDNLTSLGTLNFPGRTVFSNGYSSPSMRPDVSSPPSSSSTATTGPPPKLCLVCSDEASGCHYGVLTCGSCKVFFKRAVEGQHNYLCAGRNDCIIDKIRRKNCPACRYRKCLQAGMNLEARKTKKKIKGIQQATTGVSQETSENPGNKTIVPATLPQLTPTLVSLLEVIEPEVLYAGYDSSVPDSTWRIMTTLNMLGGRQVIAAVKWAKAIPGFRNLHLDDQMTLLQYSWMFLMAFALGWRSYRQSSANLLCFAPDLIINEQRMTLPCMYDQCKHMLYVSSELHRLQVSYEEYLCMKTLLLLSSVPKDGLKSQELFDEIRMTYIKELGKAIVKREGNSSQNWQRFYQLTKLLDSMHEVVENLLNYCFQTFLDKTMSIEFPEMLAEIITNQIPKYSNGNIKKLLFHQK

[10] = Hamster sebum-water partition coefficient, log K of the compound; assay type: ADME
Syrian golden hamster [11] = assay: Inhibition of wax ester in Syrian golden hamster ear model for sebum administered topically BID 5 days a week for 2 weeks measured 18 to 24 hrs after the final dose; assay type: functional, Mesocricetus auratus
Outline: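 Golden Syrian hamster ear model with twice-daily topical dosing for 2 weeks in the vehicle chosen for phase 1 studies. Wax ester production was measured across a range of doses, and ED50 was expressed as % dose. Data are mean ± SEM, N = 5.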

Syrian golden hamster [12] = assay: Reduction in wax ester-associated sebaceous gland size decrease in Syrian golden hamster ear model for sebum administered topically BID 5 days a week for 2 weeks measured 18 to 24 hrs after the final dose; assay type: functional, organism-based; conditions: Mesocricetus auratus
Outline: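 Hamsters were dosed on the ear twice daily for 2 weeks. Sebaceous gland size was quantified by fatty acid synthase immunohistochemical staining and correlated with wax ester reduction by correlation coefficient.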

Syrian golden hamster [13] = assay: Toxicity in Syrian golden hamster ear model for sebum assessed as cytotoxicity-mediated sebaceous gland size administered topically BID 5 days a week for 2 weeks measured 18 to 24 hrs after the final dose; assay type: organism-based, Mesocricetus auratus; conditions: in vivo, topical_or_ocular
Outline: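 After 2 weeks of twice-daily topical application to hamster ears, sebocytes were examined histopathologically for cytotoxic changes alongside the reduction in sebaceous gland size.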

[14] = Drug level in Syrian golden hamster sebaceous gland at 0.2% administered topically after 8 hrs; assay type: ADME, tissue-based, Mesocricetus auratus; conditions: topical or ocular, read-out: Drug uptake
[15] = Elimination half life in Syrian golden hamster sebaceous gland at 0.2% administered topically after 8 hrs; assay type: ADME, tissue-based, Mesocricetus auratus; conditions: topical or ocular, read-out: beta t1/2 (converted)
[16] = Intrinsic clearance in human liver microsomes after 1 hr by LC/MS/MS method; assay type: ADME, Microsome
[17] = Clearance in rat at 1 mg/kg, iv; assay type: ADME, organism-based; design: dose 1 mg/kg, route intravenous; conditions: in vivo
[18] = Clearance in human; assay type: ADME, organism-based; conditions: in vivo
Rattus norvegicus [19] = assay: Liver blood flow in rat at 1 mg/kg, iv; assay type: ADME, organism-based; design: dose 1 mg/kg, route intravenous; conditions: in vivo
Mus musculus [20] = assay: Toxicity in BALB/c mouse assessed as skin sensitization at 25% administered for 4 days; assay type: organism-based; conditions: in vivo, 96 h
Mus musculus [21] = assay: Toxicity in BALB/c mouse assessed as lymph node contact hypersensitivity at 25% administered for 4 days; assay type: organism-based; conditions: in vivo, 96 h
Sus scrofa [22] = assay: Toxicity in minipig assessed as dermal toleration at 25% administered topically BID for 7 days; assay type: organism-based; conditions: pig, in vivo, topical_or_ocular, 168 h
Sus scrofa [23] = assay: Toxicity in minipig assessed as systemic antiandrogenic effect at 25% administered topically BID for 7 days; assay type: organism-based; conditions: pig, in vivo, topical_or_ocular, 168 h
Rattus norvegicus [24] = assay: Toxicity in Sprague-Dawley rat assessed as systemic antiandrogenic effect at 0.5 to 300 mg/kg, po administered once-daily for 7 days; assay type: organism-based; design: dose 0.5-300 mg/kg, route oral; conditions: in vivo, 168 h

Compound | log K [1] | logD [2] | IC50 (Androgen receptor [3]) [nM] | IC50 (Androgen receptor [4]) [nM] | IC50 (Progesterone receptor) [nM] | inhibition (INH) (Syrian golden hamster [7]) [%] | inhibition (INH) (Syrian golden hamster [8]) [%] | other results
N#Cc1ccc(O[C@@H]2CCCC[C@H]2C#N)cc1C(F)(F)F | 3.03 | 3.4 | – | – | – | – | – | –
CCCN1CC(C)(C)[C@@H](Oc2ccc(C#N)c(C(F)(F)F)c2)C1=O | 2.74 | 3.33 | – | – | – | – | – | –
CSc1ccc(CN2CC(C)(C)[C@@H](Oc3ccc(C#N)c(C(F)(F)F)c3)C2=O)cc1 | 4.6 | – | 316 | 28 | > 10000 | – | – | inhibition (INH) (Syrian golden hamster [5]): 75%; inhibition (INH) (Syrian golden hamster [6]): 89%
N#Cc1ccc(Sc2ccccc2F)cc1C(F)(F)F | 4.48 | – | – | – | 6950 | 50 | 64 | –
CC1(C)CN(Cc2ccccc2)C(=O)[C@@H]1Oc1ccc(C#N)c(C(F)(F)F)c1 | 3.92 | 4.88 | 100 | 38 | 4400 | 61 | 78 | IC50 (Estrogen receptor): > 10000 nM; IC50 [9]: > 10000 nM; IC50 (Glucocorticoid receptor): > 10000 nM; log K [10]: 3.85; ED50 (Syrian golden hamster [11]): 0.02 mg/cm2; Activity (Syrian golden hamster [12]): Active; Activity (Syrian golden hamster [13]): Non-toxic; concentration at 8 h [14]: 156 µM; half-life [15]: 7 h; CLint scaled [16]: 121 mL/min/kg; clearance [17]: 57 mL/min/kg; clearance [18]: 16 mL/min/kg; LBF (Rattus norvegicus [19]): 80%; Activity (Mus musculus [20]): Non-toxic; Activity (Mus musculus [21]): Non-toxic; Activity (Sus scrofa [22]): Non-toxic; Activity (Sus scrofa [23]): Non-toxic; Activity (Rattus norvegicus [24]): Non-toxic
N#Cc1ccc(Oc2ccc(F)cc2F)cc1C(F)(F)F | 4.06 | – | 488 | 60 | > 10000 | 24 | 31 | –
CC1(C)CN(Cc2ccccc2F)C(=O)[C@@H]1Oc1ccc(C#N)c(C(F)(F)F)c1 | 3.95 | – | 174 | 44 | 4820 | 42 | 72 | –
C[C@H](O)CC[C@H](C)Oc1ccc(C#N)c(C(F)(F)F)c1 | 2.06 | 3.73 | – | – | – | – | – | –
